Screens from PubChem.
MrgX1 agonist: agonists of human MrgX1 receptor; 310,000 compounds, 0.44% hits; B-score at 10 µM; MrgX1-HEK293 cells, Fluo-4 calcium fluorescence, agonist mode; active compounds read high;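 active = calcium response B-score plate-corrected fluorescence ratio at least 3 library SD, with starting fluorescence B-score inside 5 SD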
Target sequence (Q96LB2 whole entry, looked up): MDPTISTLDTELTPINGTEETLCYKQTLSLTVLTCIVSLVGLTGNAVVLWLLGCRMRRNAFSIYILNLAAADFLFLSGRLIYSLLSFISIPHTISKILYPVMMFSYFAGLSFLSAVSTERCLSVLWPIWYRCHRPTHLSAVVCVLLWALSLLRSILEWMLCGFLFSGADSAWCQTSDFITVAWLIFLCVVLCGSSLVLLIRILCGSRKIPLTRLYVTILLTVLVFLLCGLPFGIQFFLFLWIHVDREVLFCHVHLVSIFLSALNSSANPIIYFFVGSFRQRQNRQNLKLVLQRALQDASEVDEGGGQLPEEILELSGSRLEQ
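System – MrgX1-expressing HEK293 cells · Incubation – cells plated overnight, dye loaded 0.5 h 37 °C, 0.5 h room temperature · Technique – kinetic Fluo-4 NW fluorescence of intracellular calcium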
RGS4 block: human RGS4 inhibition; HEK293 M3R/RGS4 inducible, Fluo-4 calcium flux; active compounds read high; triggered by carbachol at its EC20; P49798; B-score at 10 µM; 310,000 compounds, 0.45% hits;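 active = B-score, a plate-corrected calcium signal, over three deviations above library mean, with baseline fluorescence within five deviations of library mean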;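 also: RGS4 expression induced by doxycycline in cells with stable M3 receptor; B-score is computed from the integrated fluorescence ratio over baseline after carbachol; higher B-score means a larger calcium signal and so more RGS4 inhibition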
Target sequence (P49798 whole entry, looked up): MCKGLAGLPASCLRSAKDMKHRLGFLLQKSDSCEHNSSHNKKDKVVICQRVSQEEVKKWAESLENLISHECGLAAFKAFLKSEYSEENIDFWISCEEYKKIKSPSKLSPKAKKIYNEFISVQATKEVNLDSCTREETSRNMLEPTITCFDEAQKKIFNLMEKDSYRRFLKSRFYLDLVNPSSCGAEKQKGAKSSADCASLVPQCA
RGS4 act: RGS4 potentiation or activation; HEK293 M3R/inducible RGS4, carbachol calcium flux Fluo4; active compounds read low; B-score at 10 µM; 310,000 compounds, 0.92% hits; AID 463111;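 active = B-score of the integrated calcium signal more than 4 SD below the library mean, with starting fluorescence not abnormally high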;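 also: negative B-score means reduced calcium response which marks RGS4 activation or potentiation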
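Reagent: ECmax carbachol challenge; Test system: M3R-expressing HEK293 line, RGS4 induced by doxycycline; Schedule: overnight RGS4 induction, 30 min dye load 37 °C, 20 min compound RT; Detection: calcium dye Fluo4 fluorescence; Read-out: Agonist-evoked peak-minus-minimum fluorescence over baseline, integrated ratio, B score.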
MrgX1 PAM: human MrgX1 positive allosteric modulation, primary screen | 310,000 compounds, 0.63% hits | AID 588675 | B-score at 10 µM | Q96LB2 | MrgX1-HEK293, Fluo-4 calcium flux, FDSS; active compounds read high;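 active = plate-corrected calcium response at least 3 library SD above typical, normal starting fluorescence, not activating the receptor alone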;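 also: compound read alongside a low EC10 to EC30 dose of BAM8-22 agonist; peak minus trough fluorescence over baseline measured at the second addition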
MrgX1 antagonist: blocks BAM8-22 activation of human MrgX1 receptor; Q96LB2; MRGX1-HEK293 calcium flux, Fluo-4, BAM8-22 antagonism; active compounds read low; B-score at 10 µM; 310,000 compounds, 1.3% hits;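 active = calcium-response B-score plate-corrected more than 3 library SD below zero, starting fluorescence within 5 deviations, no agonist response on first addition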;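 also: peak minus trough fluorescence over baseline after final BAM8-22 challenge near maximal dose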
MrgX1 ag confirm: reconfirmed activator of human MrgX1 receptor signaling; shares compounds with MrgX1 agonist; MrgX1-HEK293, Fluo-4 calcium fluorescence, FDSS; activation, % at 10 µM; 600 compounds, 78% hits; AID 602412;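 active = calcium signal rise, corrected for plate position, at least 3 library SD high, with starting brightness within 5 such deviations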; also: reference of the scale not given here
HEK293 Ca flux: MrgX1 antagonist counter-screen hit in parental HEK293 cells. shares compounds with MrgX1 antagonist. Fluo-4 calcium fluorescence, FDSS. fluorescence ratio F(max-min)/F0 at 10 µM. 4,000 compounds, 2% hits. AID 624111;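 active = duplicate-averaged calcium fluorescence ratio at least three times the standard deviation of buffer wells, a nonspecific response in parental cells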
HEK293 Ca counter: MrgX1 allosteric activator counter-screen hit in parental HEK293 cells; shares compounds with MrgX1 antagonist; parental HEK293 calcium flux, Fluo-4 fluorescence ratio; active compounds read high; fluorescence ratio F(max-min)/F0 at 10 µM; 4,000 compounds, 0.4% hits; AID 624114;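 active = calcium fluorescence ratio, averaged over duplicates, at least 3 SD of the buffer-well ratio, meaning a nonspecific response in receptor-free cells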;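 also: untransfected parental HEK293 lacking MrgX1 used as counterscreen for MrgX1 allosteric activators; fluorescence change taken during the second addition on a kinetic imager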
HEK293 Ca cntr2: activity in parental HEK293 cells lacking MrgX1 receptor; 4,000 compounds, 8.7% hits; shares compounds with MrgX1 antagonist; fluorescence ratio F(max-min)/F0 at 10 µM; Fluo-4 calcium fluorescence (FDSS); active compounds read high;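 active = calcium fluorescence ratio at least three times the spread of buffer wells, meaning a non-specific response in parental cells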
Numbers stand for hits; - = inactive; . = no result given. Most compounds without a hit are left out; they make up all but 3.5% or so of the library.

SMILES	MrgX1 agonist	RGS4 block	RGS4 act	MrgX1 PAM	MrgX1 antagonist	MrgX1 ag confirm	HEK293 Ca flux	HEK293 Ca counter	HEK293 Ca cntr2
CC(=O)Nc1ccc(S(=O)(=O)Nc2cc(-c3ccccc3)nn2C)cc1	-	-	-	-	-	.	.	.	.
Cc1ccc(-c2ccc(CCC(=O)O)n2-c2cccc(O)c2)cc1	28	-	-	-	-	135%	-	-	-
O=C(c1nc2ccccc2s1)N1CCN(c2ccccn2)CC1	-	.	.	-	-	.	.	.	.
Cc1ccc(NC(=O)c2[nH]cnc2C(=O)NN)cc1	-	-	-	-	-	.	.	.	.
Cc1ccc(OCC(=O)NNC(=S)NC(=O)C(C)(C)C)c(Br)c1	66	-	-	-	-	508%	-	-	97
COc1ccccc1-c1c(C)oc2cc(OC(=O)c3ccco3)ccc2c1=O	-	-	-	-	-	.	.	.	.
CC(C)c1[nH]nc2c1C(c1ccco1)C(C#N)=C(N)O2 (centres undefined)	27	-	-	-	-	-	-	-	-
Cc1[nH]c2ccccc2c1Cc1nnc(SCc2ccccc2)o1	-	-	-	-	-	.	.	.	.
Nc1c(C(=O)c2ccc(Cl)cc2)sc2nsc(SCCN3CCOCC3)c12	39	-	-	-	-	-	0.48	-	104
COc1cc(SC)ccc1C(=O)Nc1ccc(Cl)cn1	40	-	-	-	-	-	-	-	-
CN(C)c1ccc(/C=C/c2nc3ccccc3c(=O)[nH]2)cc1	27	-	-7	-	-	-	-	-	55
COc1cc(/C=C2/C(=N)N3C(SC)=NSC3=NC2=O)ccc1OC(=O)c1ccco1	71	-	-	-	-	227%	-	-	48
O=C(O)Cc1sc(Nc2ccc(F)cc2)nc1-c1cccs1	32	-	-	-	-	-	-	-	-
Cc1cc(N2CCOCC2)nc(N)n1	73	-	-	-	-	275%	-	-	78
O=C1/C(=C\c2cc(Cl)c(O)c(Cl)c2)SC(=S)N1Cc1ccccc1	-	-	-	-	-	.	.	.	.
Nc1ccc2c(c1)CC(=O)c1ccccc1S2	42	-	-	-	-	102%	-	-	-
CC(=O)c1cc(CC=C(C)C)c(O)c(CC=C(C)C)c1O	-	-	-	-	-	.	.	.	.
CC(Oc1ccc(Cl)cc1Cl)C(=O)Nc1ccc(N2CCN(C)CC2)cc1 (centres undefined)	-	-	-	-	-	.	.	.	.
CN(Cc1cccs1)C(=O)CCCc1c[nH]c2ccccc12	27	-	-	-	-	161%	-	-	-
CCC1(C)NC(=O)N(CC(=O)Nc2sc3c(c2C(=O)OC)CCCCC3)C1=O (centres undefined)	28	-	-	-	-	437%	-	-	128
COc1ccc(-n2c(O)c(/C=N/NS(=O)(=O)c3cc(C)ccc3C)c3ccccc3c2=O)cc1OC	130	-	-7.7	-	-	322%	0.32	-	132
COc1ccc2oc(=N)c(C(=O)Nc3ccc(C)cc3)cc2c1	-	-	-	-	-	.	.	.	.
CCOc1ccc(C(=O)NCCNC(=O)c2ccc(OCC)cc2)cc1	-	-	-	-	-	.	.	.	.
O=c1c(Cl)c(O)c2cccc3c4ccccc4n1c23	-	-	-	-	-	.	.	.	.
COC(=O)C1=NN(c2cccc(C)c2)C2C(=O)N(c3ccccc3OC)C(=O)C12 (centres undefined)	-	-	-	-	-	.	.	.	.
